According to the EternaBench riboswitch data:

Test system: MS2 coat protein
Test: apparent Kd, MS2 coat protein; higher = weaker binding; RNA-MaP array; FMN 200 µM where present
Method in brief: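 Green signal was scaled to red-channel RNA signal and control-cluster median Fmax, and the apparent Kd was taken as the median of filtered per-cluster binding-curve fits. The binding series used SNAP-549-labelled MS2 coat protein from 0.7 or 1.5 nM, doubling to 3 µM, on designs transcribed by stalled E. coli RNA polymerase on Illumina sequencing-chip clusters. Each series ran without and then with constant ligand in 100 mM Tris-HCl pH 7.5, 80 mM KCl, 4 mM MgCl2, BSA, DTT, yeast tRNA and Tween-20.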

[1] = designed as: OFF switch for flavin mononucleotide, no ligand
[2] = ligand present: flavin mononucleotide, designed as: OFF switch for flavin mononucleotide
[3] = designed as: ON switch for flavin mononucleotide, no ligand
[4] = ligand present: flavin mononucleotide, designed as: ON switch for flavin mononucleotide

Sequence | apparent Kd [1] | apparent Kd [2] | apparent Kd [3] | apparent Kd [4]
GAUCCACAUGAGGAUCACCCAUGUGAGGAUAUGAUACUAUGUACUUCGGUACAUAGUAUCAGAAGGCAUAUGAA | 42 nM | 196 nM |  | 
AUUAACUACAUAGGAUAUUGAUACAUGAGGAUCACCCAUGUCACGUAUUUAUAUUAAACAUUUGACAAGAAGGAUGUGGUUACA |  |  | 17.2 nM | 7.01 nM
CUAUUAUUGAUCCAUUUUUUCAACAUGAGGAUCACCCAUGUGCAGGAUAUCGUGAUUAUUAUCAACGAGAAGGGCAAAUUCACG | 45.7 nM | 149 nM |  | 
GGAUGACAAAGUCAUCCAAAUCGAACAUGAGGAUCACCCAUGUAGGAUAUGCAACUCAAAGAGUUGCAGAAGGACAUGUGCUUU | 40.9 nM | 172 nM |  | 
GUCAGCUCGUGAGGAUAUACAUGUGCUGGAAACAGCAUUAAAUUUUUCACAUGAGGAUCACCCAUGUAGAAGGCACGAGCUGAU | 17.3 nM | 39.1 nM |  | 
GCGGUUACGGUUGGCACUUAGCGAGAGGAUAUGGUAAGCUGGACAUGAGGAUCACCCAUGUACUAUCAGAAGGCUCGAGCACGC |  |  | 7.94 nM | 9.15 nM
AUCAUUCGUGUAGGAUAUGCGUGGCGAAGCUAUGCAGAAGGACAUGAGGAUCACCCAUGUCUUUCUCGAGCUGUAGCUCGAGGA | 21.3 nM | 92.2 nM |  | 
GCAGCUUGGCAGAAGGCCUAGGUGGCGGACCUAGGAGGAUAUGCUACAUGAGGAUCACCCAUGUGGGUGGGAGAAUCCUAGGAG | 133 nM | 132 nM |  | 
ACCAGUGCAUCAGGAUAUCCUCACAUGAGGAUCACCCAUGUAAUGAGCCGAGGAGAAGGGAUGUGAACUCCAGUUAUCGAUCGU |  |  | 101 nM | 14.1 nM
UAUAUAUAGUAAGGAUAUGUAUUAAUUGUAUAAACAGAAGGUACUGACAUGAGGAUCACCCAUGUUUUAGUGUGGGCAUGUAGA | 91.3 nM | 149 nM |  | 
GAGCUCAAGCAGAAGGCCGUAUGUCAAUCGACAUGAGGAUCACCCAUGUAUGAGCUCGGCGUCGCGGAGGAUAUGCAGGCUCUA |  |  | 18.6 nM | 6.63 nM
AGUAGAUCAGGAUAUACGUAAAUGGUAAUUAUGUAACUUAUACAUGAGGAUCACCCAUGUAGAAGGGAUCUACA | 19.4 nM | 51.9 nM |  | 
UAUGUUUUAGGAUAUUGUACUGCUGACAUGAGGAUCACCCAUGUAUGCUAACUCGGCUGUCGAGAAGGAGAAUAUG | 64.3 nM | 56 nM |  | 
CAGUACUGAGGAUAUACAUGAGGAUCACCCAUGUGUUCCAGCUAGGAGACUAGCAAAAGUAGAAGGCAGUACUG | 27 nM | 345 nM |  | 
AAUUACAGAGGAUAUGCGCGGUAAAACAUGAGGAUCACCCAUGUGAUACCUGCAUGACCGGCAGAAGGCUGCGUUU | 22.3 nM | 108 nM |  | 
AAUUAUUUAUGAGGAUAUUGUGGUGAAACACCACAAGAAGGCAUGAUACACAUGAGGAUCACCCAUGUGAGCCUGAUGCAUAUA | 17.2 nM | 28.4 nM |  | 
UCACGGUAUGUAGGAUAUGCAUAGCAUUGCUAUGCAGAAGGACAUGAGGAUCACCCAUGUAUGUAUUCCAUACUAAUCCCGUGG | 5.57 nM | 5.66 nM |  | 
UAUUUAUAGCAAGGAUAUGAUUAUUAUUAUUUAUCAGAAGGUGCACAUGAGGAUCACCCAUGUUUUACAAUUUGUAAUUUAAUU | 38.6 nM | 25.1 nM |  | 
CGGCGUAGCGUAAGGAUAUCGCGCGGUGUAAUUGUUGAGAAGGUACAUGAGGAUCACCCAUGUGGUCAGCCGGC | 40 nM | 40 nM |  | 
CCAGGCAGUGUGAGGAUAUCGUGGUCCUUGGAUCACGAGAAGGCACAUGAGGAUCACCCAUGUGAAUAGCUUGG | 22.2 nM | 87.3 nM |  | 
GGGAUAAGGCAGAAGGACAUGAGGAUCACCCAUGUAGGAUAUGCCUACAUCCGCAUCUUAGGUCUCGCUCUGUCGCGACCCUCU |  |  | 8.99 nM | 5.29 nM
ACUAAGCGAGGAUAUACUAACAAACCUCAAACAUACAUCAAACAUGAGGAUCACCCAUGUAGAAGGCGCAAACU | 27.3 nM | 37.6 nM |  | 
ACCGAACAUGAGGAUCACCCAUGUGAGGAUAUAGACGUGAAUUAAACACGUAACAAAACUAGAAGGCACUGGGC | 30.8 nM | 14.9 nM |  | 
AGUACUACAGGAUAUACAUGAGUGAUACUCAUAUACCUUCUACAUGAGGAUCACCCAUGUAGAAGGGUAGUACA | 15.3 nM | 12.5 nM |  | 
CGCCUGCGUAGAAUUAGCAGCUGACAGGAUAUGACAUGAGGAUCACCCAUGUGAAUUAAGAAGAGUCAGAAGGGUCACGACGCG | 9.4 nM | 10.8 nM |  | 
UUAUUUAGUGUGAGGAUAUGCUGGUCCUUGGAUCAGCAGAAGGCACAUGAGGAUCACCCAUGUAAUAUAUUAAU | 91 nM | 305 nM |  | 
UUUUUACAUGAGGAUCACCCAUGUGAGGAUAUGGAUUCGCUGGCCGUAGCCAGUGGAUCCAGAAGGCGCAUGAU | 82.7 nM | 280 nM |  | 
AGCAUGCUUGGGUAACCUGGCACAUGAGGAUCACCCAUGUGACAGGAUAUCGACGUAGAUGACGACGAGAAGGGUCUGAUGGGU | 7.61 nM | 12.3 nM |  | 

Sequence | apparent Kd [1] | apparent Kd [2] | apparent Kd [3] | apparent Kd [4]
CGCUACAGCCAGAAGGACAUGAGGAUCACCCAUGUAGGAUAUGGGAGACACAGUCCCGUGUAGAGAAACUACGCUACUGUAGCG |  |  | 679 nM | 464 nM
UACACUACUGAGAAGGGAUACAUAUAAUUUUAGUCAGGAUAUCGAUACAGUGCAGCAUGAGGACAUGAGGAUCACCCAUGUAUU |  |  | 22.3 nM | 14.6 nM
AGCUGUGGCAGAGGAUAUACUACUAUAAUCCAUUGCAAAUAGCGAUGGACAUGAGGAUCACCCAUGUAGAAGGCUGUCUCAGCA | 38.9 nM | 153 nM |  | 
AGCUGGAGAGGAUAUACGUAGGAAAAAAAAGUCUGAUCACUACAUGAGGAUCACCCAUGUAGAAGGCUCUGGCA | 21.2 nM | 62.2 nM |  | 
GGAUGACAUAGUCAUCCUUAACGAACAUGAGGAUCACCCAUGUAGGAUAUGCUACUCAAAGAGUAGCAGAAGGGUAUGUGUCUU | 53.6 nM | 56.3 nM |  | 
UUGGACGUCGUAGGAUAUGUAGCAUAUUCCUACAUGAGGAUCACCCAUGUUGACAUGGAAGAAGGACAGAAGGACGAUGUCCAU |  |  | 5.61 nM | 5.36 nM
CGAUGGUAGACAGGAUAUCGACCGGGAUACUAUGAAGACUAUAAACACAUGAGGAUCACCCAUGUCGAGAAGGGUCUCACAGCG | 37.1 nM | 60.9 nM |  | 
GCUGGGUAGGCAGGAUAUCCUCGCGCAAACACAUGAGGAUCACCCAUGUACACAAAACGUGAUAUGGAGAAGGGCUGACCCACA |  |  | 33.2 nM | 6.68 nM
CUGUUAUAUGAAGGAUAUACUUAACAUGAGGAUCACCCAUGUGGUGUUGUGAGUGAGUGAGUUUAGUAGAAGGUCAAUUCUUUU | 207 nM | 221 nM |  | 
AGUAACAGAGGAUAUACUGUUUUAUGUGUUUAUUAUUUUAAACAUGAGGAUCACCCAUGUAGAAGGCUGAAUAA | 49.7 nM | 40.4 nM |  | 
GCAGGUUAAGUCAGGAUAUACCUAUGGAUACAUAGGUAGAAGGGACAUGAGGAUCACCCAUGUGGCUCACCUGC | 24.2 nM | 40.2 nM |  | 
CAUAGUAAUUAGGAUAUCUGCCGGCUGAACCGAGGAGAAGGGAUUACAUGAGGAUCACCCAUGUGGUCCUAAGA | 17 nM | 18.7 nM |  | 
AGAUGACAAGGAUAUACUCGGGAUGCUAGUCGCGAAGAAGCACAUGAGGAUCACCCAUGUAGAAGGUGUAAGAA | 122 nM | 128 nM |  | 
AGAUCUAGGACAGGAUAUACUGAUGGCUUCAUCGAAGAUGAAGCCAUCACAUGAGGAUCACCCAUGUAGAAGGGUCCUAGAUCA | 14.5 nM | 14.9 nM |  | 
UCAUCGUGAGGAUAUUAUCGUAAGUGCAGGGUCUGACUUAGUAAGAAGGCACAUGAGGAUCACCCAUGUCCCUC | 20.2 nM | 28.5 nM |  | 
GCCAUCGCAUGAGGAUAUGGUCACCUUUGGUGACCAGAAGGCAUGUCAUAAGACAUGAGGAUCACCCAUGUAGUUAAGAUGGCA |  |  | 843 nM | 48 nM
UUAACAUGAGGAUCACCCAUGUCGUGCUAGAUGAGUUCUGGUGAGGAUAUACAUGGUAAAGAACUGUAGAAGGCACUGGGUACA |  |  | 309 nM | 336 nM
CUUGUUUAUGUAGGAUAUGCCUGGCGUGCCUUUGCAGAAGGACAUGAGGAUCACCCAUGUAGUAUGAGGCUUACCCUUGUCGCC | 28.2 nM | 24.5 nM |  | 
AGAAACUACGAGAAGGACAUAAAAGGUGCCGCAAACAUGAGGAUCACCCAUGUAGGAUAUCGUAGUUUCAGGAUCGUGAGAUCA | 28.4 nM | 262 nM |  | 
GCUGUCGCAUGAGGAUAUGGUCAGCUUUGCUGACCAGAAGGCAUGUCAAUAGACAUGAGGAUCACCCAUGUAGUAAAGGCGGCU |  |  | 380 nM | 37.8 nM
GUGGUGCAUAUACGUGGAUGUACAUGAGGAUCACCCAUGUAAGAGGAUAUGCGGAUACUAGCUCAGCAGAAGGCUUACAAAUAA | 16.1 nM | 73.8 nM |  | 
AUUGUAUGGGAAGGAUAUAGAAUAUUAUUUUAACAUGAGGAUCACCCAUGUAACCUUAUGUGUAGCUAGAAGGUCCGUUUAUUA | 131 nM | 157 nM |  | 
GCAUUGAUAACAGGAUAUAUGUUUCCUACAUGAGGAUCACCCAUGUAGGUGAUCAGCCGCGAAAAGUAGAAGGGUUAUCAAUGC |  |  | 18 nM | 16.7 nM
CCGACAUGAGGAUAUCCAUCUGGAUCAGACUAGAUCCUGAUGGAGAAGGCACAUGAGGAUCACCCAUGUUACGG | 373 nM | 89.1 nM |  | 
CCUGAGUCAGGAUAUUGUACCGGCCUGAAGCCAAGCCGACCCAAGAAGGGACAUGAGGAUCACCCAUGUGAAAA | 21.3 nM | 22.9 nM |  | 
AAAACAUGAGGAUCACCCAUGUAAAGAUCGGUCGAUGAAGGUGAGGAUAUACAAAACUUUAUGGAGUAGAAGGCACUGGGUUGA |  |  | 185 nM | 69.8 nM
UACGUACAGAAGAACUCCGGGUCCAGAAGGGACAUGAGGAUCACCCAUGUACCGUUGAUUGCUUGUCAGGAUAUGGACCCGGCC | 6.67 nM | 28 nM |  | 
